pIC50: −log10 of the molar value. Calls of active or inactive are those of the source. No cut-off for these calls is given here.
Tests used:
[1] = target: Macrophage colony-stimulating factor 1 receptor (Homo sapiens) (UniProt P07333); test: Inhibition of c-fms
[2] = Cmax in VEGF-soaked disk implanted in Sprague-Dawley rat; format: ADME, organism-based; conditions: in vivo
[3] = Oral bioavailability in mouse at 10 mg/kg; format: ADME, organism-based; conditions: in vivo
Method in brief: (§1)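 Oral suspension dosing; vehicles: mouse 10 mg/kg in OraPlus, dog 0.5 mg/kg in 1% Tween-80/2% HPMC/97% water, cynomolgus monkey 2 mg/kg.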

[4] = Tmax in dog at 0.5 mg/kg, po; format: ADME, organism-based, Canis lupus familiaris; set-up: dose 0.5 mg/kg, route oral; conditions: in vivo; method in brief: as §1
[5] = target: Hepatocyte growth factor receptor (Homo sapiens, UniProt P08581); test: Inhibition of c-Met
[6] = AUC (0 to 24 hrs) in cynomolgus monkey at 2 mg/kg, po; format: ADME, organism-based, Macaca fascicularis; set-up: time < 24 hr, dose 2 mg/kg, route oral; conditions: plasma
Method in brief: (§2)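 Compound given iv and po as single doses; vehicles: mouse iv PEG 400, po OraPlus; dog iv DMSO, po 1% Tween-80/2% HPMC/97% water; cynomolgus iv propylene glycol, po suspension.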

[7] = Cmax in dog at 0.5 mg/kg, po; format: ADME, organism-based, Canis lupus familiaris; set-up: dose 0.5 mg/kg, route oral; conditions: in vivo; method in brief: as §2
[8] = Tmax in Sprague-Dawley rat at 2 mg/kg, po; format: ADME, organism-based; set-up: dose 2 mg/kg, route oral; conditions: in vivo
Method in brief: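 Male Sprague–Dawley rats dosed iv at 0.5 mg/kg as DMSO solution or po at 2 mg/kg as suspension in 100% OraPlus. Serial jugular blood, plasma LC-MS/MS quantitation, noncompartmental analysis.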

[9] = Clearance in cynomolgus monkey at 0.5 mg/kg, iv; format: ADME, organism-based, Macaca fascicularis; set-up: dose 0.5 mg/kg, route intravenous; conditions: in vivo; method in brief: as §2
[10] = Oral bioavailability in dog at 0.5 mg/kg, po; format: ADME, organism-based, Canis lupus familiaris; conditions: in vivo; method in brief: as §1
[11] = Intrinsic clearance in rat liver microsomes at 1 uM; format: ADME, Microsome; conditions: read-out: Stability
Method in brief: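 Human or rat liver microsomes (0.25 mg protein/mL) with 1 mM NADPH, 2 mM MgCl2 in 50 mM potassium phosphate pH 7.4 at 37 °C; compound 1 µM final. Sampled 0–40 min into acetonitrile, LC-MS/MS; ln % remaining vs time slope gives T1/2; CLint = (0.693/T1/2)/0.25 mg/mL.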

[12] = Tmax in mouse at 10 mg/kg, po; format: ADME, organism-based; set-up: dose 10 mg/kg, route oral; conditions: in vivo; method in brief: as §1
HUVEC [13] = test: Inhibition of VEGF-induced proliferation of HUVEC; format: functional, cell-based; conditions: Homo sapiens
[14] = Half life in Sprague-Dawley rat at 0.5 mg/kg, iv; format: ADME, organism-based; set-up: dose 0.5 mg/kg, route intravenous; conditions: in vivo
Method in brief: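 Male Sprague–Dawley rats dosed iv via femoral vein as DMSO solution (1 or 0.5 mg/kg) or po by gavage as OraPlus suspension (pH 2.0–2.2 with methanesulfonic acid; 10 or 2 mg/kg). Serial jugular blood over 12–24 h; plasma acetonitrile precipitation, LC-MS/MS (MRM) with internal standard; noncompartmental parameters.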

Aurora kinase B = Aurora kinase B (Homo sapiens, UniProt Q96GD4); test: Inhibition of Aurora B
[15] = Aqueous solubility in 0.01 N Hcl; format: physicochemical
Rattus norvegicus = test: Inhibition of VEGF-induced angiogenesis in VEGF-soaked disk implanted in Sprague-Dawley rat cornea assessed as number of blood vessels intersecting the midpoint between disk and limbus after 7 days; format: functional; conditions: 168 h
[16] = Half life in dog at 0.5 mg/kg, po; format: ADME, organism-based, Canis lupus familiaris; set-up: dose 0.5 mg/kg, route oral; conditions: in vivo; method in brief: as §2
HT-29 [17] = test: Antitumor activity in human HT29 cell xenografted CD1 nu/nu mouse assessed as inhibition of tumor growth at 30 mg/kg, po qd for 14 days; format: functional; conditions: HT-29, 336 h, read-out: TGI
Method in brief: (§3)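 Female CD-1 nu/nu mice, 4–8 weeks, implanted sc in hind flank with 1 × 10^7 HT29 (DMEM high glucose, 5% FBS) or Calu-6 (RPMI 1640, 10% FBS) cells; treatment began at 13–14 days (~300 mm3). Methanesulfonate salt given po qd in OraPlus for 14 days; caliper volumes twice weekly; n = 10/group; RMANOVA with Scheffé test.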

[18] = Volume of distribution at steady state in cynomolgus monkey at 0.5 mg/kg, iv; format: ADME, organism-based, Macaca fascicularis; set-up: dose 0.5 mg/kg, route intravenous; conditions: in vivo, read-out: Vdss
Method in brief: (§4)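 Intravenous dosing of male/unspecified animals per species; vehicles: mouse 2 mg/kg in Peg 400, dog 0.5 mg/kg in DMSO, cynomolgus monkey 0.5 mg/kg in propylene glycol. Parameters from plasma concentration–time data by noncompartmental analysis.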

[19] = target: Tyrosine-protein kinase Lck (Homo sapiens, UniProt P06239); test: Inhibition of Lck
Mus musculus = test: Cmax in human HT29 cell xenografted CD1 nu/nu mouse at 10 mg/kg, po qd; format: ADME, organism-based, HT-29; set-up: dose 10 mg/kg, route oral; conditions: in vivo
HT-29 [20] = test: Antitumor activity in human HT29 cell xenografted CD1 nu/nu mouse assessed as inhibition of tumor growth at 10 mg/kg, po qd for 14 days; format: functional; conditions: HT-29, 336 h, read-out: TGI; method in brief: as §3
[21] = Volume of distribution at steady state in dog at 0.5 mg/kg, iv; format: ADME, organism-based, Canis lupus familiaris; set-up: dose 0.5 mg/kg, route intravenous; conditions: in vivo, read-out: Vdss; method in brief: as §4
Calu-6 (Homo sapiens) = test: Antitumor activity in human Calu6 cell xenografted CD1 nu/nu mouse assessed as inhibition of tumor growth at 20 mg/kg, po qd for 14 days; conditions: Calu-6, po, 336 h, read-out: TGI
HUVEC [22] = test: Inhibition of bFGF-induced proliferation of HUVEC; format: functional, cell-based; conditions: Homo sapiens
Method in brief: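 HUVEC seeded at 3000/well in DMEM with 10% FBS, 22 h; 2 h preincubation with serial compound dilutions, then 50 ng/mL VEGF or 20 ng/mL bFGF for 72 h at 37 °C. Freeze–thaw, CyQuant DNA dye read-out; IC50 by four-parameter logistic fit, averaged over ≥2 experiments.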

[23] = Protein binding in cynomolgus monkey plasma; format: ADME, cell-free, Macaca fascicularis; conditions: read-out: PPB (converted)
Liver microsomes [24] = test: Metabolic stability assessed as covalent binding in presence of NADPH in rat liver microsomes at 10 uM after 1 hr; format: ADME, Microsome
Method in brief: (§5)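 14C-labelled compound at 10 µM with human or rat liver microsomes (1 mg/mL) in 0.1 M potassium phosphate pH 7.4, with or without 1 mM NADPH and 1 mM glutathione, 60 min; quenched with ice-cold acetonitrile. Pellet washed with 80% methanol and ethanol/ether, solubilized, protein by BCA, radioactivity by scintillation counting.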

[25] = Protein binding in dog plasma; format: ADME, organism-based, Canis lupus familiaris; conditions: read-out: PPB (converted)
Method in brief: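 Compound spiked into plasma at 5 µg/mL (12.9 µM) from a DMSO stock, incubated 37 °C 15 min, then ultracentrifuged 3 h at 37 °C. Supernatant below lipid layer measured by LC-MS (n = 6) against QC in plasma filtrate; % bound = 1 − (centrifuged concentration / mean QC) × 100.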

[26] = target: Receptor-type tyrosine-protein kinase FLT3 (Homo sapiens) (UniProt P36888); test: Inhibition of Flt3
[27] = Volume of distribution at steady state in mouse at 2 mg/kg, iv; format: ADME, organism-based; set-up: dose 2 mg/kg, route intravenous; conditions: in vivo, read-out: Vdss; method in brief: as §4
[28] = Half life in mouse at 10 mg/kg, po; format: ADME, organism-based; set-up: dose 10 mg/kg, route oral; conditions: in vivo; method in brief: as §2
Liver microsomes [29] = test: Metabolic stability assessed as covalent binding in presence of NADPH and GSH in human liver microsomes at 10 uM after 1 hr; format: ADME, Microsome; method in brief: as §5
HT-29 [30] = test: Antitumor activity in human HT29 cells xenografted CD1 nu/nu mouse assessed as inhibition of tumor growth at 3 mg/kg, po qd for 14 days; format: functional; conditions: HT-29, 336 h, read-out: TGI; method in brief: as §3
[31] = target: Mast/stem cell growth factor receptor Kit (Homo sapiens) (UniProt P10721); test: Inhibition of c-Kit
Mast/stem cell growth factor receptor Kit (Homo sapiens), sequence (P10721 whole entry): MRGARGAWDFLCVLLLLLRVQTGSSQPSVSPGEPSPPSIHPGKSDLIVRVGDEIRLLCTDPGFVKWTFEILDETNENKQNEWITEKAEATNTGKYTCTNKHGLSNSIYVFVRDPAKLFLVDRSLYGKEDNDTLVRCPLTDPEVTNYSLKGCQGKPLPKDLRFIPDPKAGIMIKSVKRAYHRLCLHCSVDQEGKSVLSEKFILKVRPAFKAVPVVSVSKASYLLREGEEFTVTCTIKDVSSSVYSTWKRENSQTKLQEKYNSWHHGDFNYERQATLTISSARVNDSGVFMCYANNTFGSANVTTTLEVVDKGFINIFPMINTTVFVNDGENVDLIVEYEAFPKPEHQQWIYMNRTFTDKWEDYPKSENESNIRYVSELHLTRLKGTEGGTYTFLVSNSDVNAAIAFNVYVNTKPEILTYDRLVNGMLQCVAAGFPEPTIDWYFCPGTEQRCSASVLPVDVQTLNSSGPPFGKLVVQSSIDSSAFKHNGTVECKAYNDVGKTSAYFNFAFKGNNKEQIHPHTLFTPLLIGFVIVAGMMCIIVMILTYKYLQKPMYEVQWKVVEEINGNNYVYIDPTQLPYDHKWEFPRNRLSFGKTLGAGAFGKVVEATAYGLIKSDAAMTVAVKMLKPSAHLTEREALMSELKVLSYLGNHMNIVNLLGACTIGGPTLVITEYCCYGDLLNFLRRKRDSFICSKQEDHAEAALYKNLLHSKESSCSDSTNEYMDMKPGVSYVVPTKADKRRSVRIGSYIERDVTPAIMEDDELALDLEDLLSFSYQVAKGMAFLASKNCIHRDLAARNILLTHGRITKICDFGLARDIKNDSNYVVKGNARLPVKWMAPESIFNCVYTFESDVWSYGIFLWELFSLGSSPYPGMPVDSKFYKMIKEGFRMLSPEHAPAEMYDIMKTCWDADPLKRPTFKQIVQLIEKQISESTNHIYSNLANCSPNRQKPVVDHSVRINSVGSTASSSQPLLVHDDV

Receptor-type tyrosine-protein kinase FLT3 (Homo sapiens), sequence (P36888 whole entry): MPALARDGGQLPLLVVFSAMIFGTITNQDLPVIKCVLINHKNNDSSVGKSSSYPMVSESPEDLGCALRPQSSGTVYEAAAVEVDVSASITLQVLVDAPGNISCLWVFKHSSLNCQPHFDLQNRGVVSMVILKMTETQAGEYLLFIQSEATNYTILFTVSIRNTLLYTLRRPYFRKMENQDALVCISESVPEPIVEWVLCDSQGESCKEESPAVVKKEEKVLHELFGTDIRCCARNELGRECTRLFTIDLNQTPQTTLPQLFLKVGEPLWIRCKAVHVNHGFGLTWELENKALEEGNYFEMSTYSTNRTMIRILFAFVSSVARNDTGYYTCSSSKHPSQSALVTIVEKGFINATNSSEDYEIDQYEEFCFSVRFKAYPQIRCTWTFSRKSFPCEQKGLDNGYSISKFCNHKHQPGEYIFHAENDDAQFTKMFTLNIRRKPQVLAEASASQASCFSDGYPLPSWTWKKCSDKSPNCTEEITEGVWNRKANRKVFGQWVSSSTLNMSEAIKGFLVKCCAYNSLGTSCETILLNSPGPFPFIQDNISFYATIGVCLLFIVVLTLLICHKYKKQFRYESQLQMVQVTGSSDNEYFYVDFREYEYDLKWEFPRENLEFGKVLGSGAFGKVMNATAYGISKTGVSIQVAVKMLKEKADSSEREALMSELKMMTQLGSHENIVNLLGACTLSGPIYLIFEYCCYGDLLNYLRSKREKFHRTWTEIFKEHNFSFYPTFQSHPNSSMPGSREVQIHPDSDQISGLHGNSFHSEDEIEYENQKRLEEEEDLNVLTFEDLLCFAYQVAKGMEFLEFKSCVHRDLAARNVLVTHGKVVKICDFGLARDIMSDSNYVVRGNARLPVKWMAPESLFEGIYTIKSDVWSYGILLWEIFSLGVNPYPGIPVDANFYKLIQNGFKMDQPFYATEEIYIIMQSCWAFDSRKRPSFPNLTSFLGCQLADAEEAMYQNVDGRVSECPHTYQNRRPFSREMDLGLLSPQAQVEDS
Aurora kinase B, sequence (Q96GD4 whole entry): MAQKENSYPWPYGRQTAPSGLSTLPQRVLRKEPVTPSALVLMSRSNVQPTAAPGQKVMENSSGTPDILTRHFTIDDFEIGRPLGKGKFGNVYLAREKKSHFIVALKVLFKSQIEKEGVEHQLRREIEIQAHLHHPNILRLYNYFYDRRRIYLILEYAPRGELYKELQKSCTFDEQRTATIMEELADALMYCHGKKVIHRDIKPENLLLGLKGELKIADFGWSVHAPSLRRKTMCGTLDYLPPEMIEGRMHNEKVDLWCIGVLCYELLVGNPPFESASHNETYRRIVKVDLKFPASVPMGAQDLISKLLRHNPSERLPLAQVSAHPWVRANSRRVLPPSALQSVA
Hepatocyte growth factor receptor, sequence (P08581 whole entry): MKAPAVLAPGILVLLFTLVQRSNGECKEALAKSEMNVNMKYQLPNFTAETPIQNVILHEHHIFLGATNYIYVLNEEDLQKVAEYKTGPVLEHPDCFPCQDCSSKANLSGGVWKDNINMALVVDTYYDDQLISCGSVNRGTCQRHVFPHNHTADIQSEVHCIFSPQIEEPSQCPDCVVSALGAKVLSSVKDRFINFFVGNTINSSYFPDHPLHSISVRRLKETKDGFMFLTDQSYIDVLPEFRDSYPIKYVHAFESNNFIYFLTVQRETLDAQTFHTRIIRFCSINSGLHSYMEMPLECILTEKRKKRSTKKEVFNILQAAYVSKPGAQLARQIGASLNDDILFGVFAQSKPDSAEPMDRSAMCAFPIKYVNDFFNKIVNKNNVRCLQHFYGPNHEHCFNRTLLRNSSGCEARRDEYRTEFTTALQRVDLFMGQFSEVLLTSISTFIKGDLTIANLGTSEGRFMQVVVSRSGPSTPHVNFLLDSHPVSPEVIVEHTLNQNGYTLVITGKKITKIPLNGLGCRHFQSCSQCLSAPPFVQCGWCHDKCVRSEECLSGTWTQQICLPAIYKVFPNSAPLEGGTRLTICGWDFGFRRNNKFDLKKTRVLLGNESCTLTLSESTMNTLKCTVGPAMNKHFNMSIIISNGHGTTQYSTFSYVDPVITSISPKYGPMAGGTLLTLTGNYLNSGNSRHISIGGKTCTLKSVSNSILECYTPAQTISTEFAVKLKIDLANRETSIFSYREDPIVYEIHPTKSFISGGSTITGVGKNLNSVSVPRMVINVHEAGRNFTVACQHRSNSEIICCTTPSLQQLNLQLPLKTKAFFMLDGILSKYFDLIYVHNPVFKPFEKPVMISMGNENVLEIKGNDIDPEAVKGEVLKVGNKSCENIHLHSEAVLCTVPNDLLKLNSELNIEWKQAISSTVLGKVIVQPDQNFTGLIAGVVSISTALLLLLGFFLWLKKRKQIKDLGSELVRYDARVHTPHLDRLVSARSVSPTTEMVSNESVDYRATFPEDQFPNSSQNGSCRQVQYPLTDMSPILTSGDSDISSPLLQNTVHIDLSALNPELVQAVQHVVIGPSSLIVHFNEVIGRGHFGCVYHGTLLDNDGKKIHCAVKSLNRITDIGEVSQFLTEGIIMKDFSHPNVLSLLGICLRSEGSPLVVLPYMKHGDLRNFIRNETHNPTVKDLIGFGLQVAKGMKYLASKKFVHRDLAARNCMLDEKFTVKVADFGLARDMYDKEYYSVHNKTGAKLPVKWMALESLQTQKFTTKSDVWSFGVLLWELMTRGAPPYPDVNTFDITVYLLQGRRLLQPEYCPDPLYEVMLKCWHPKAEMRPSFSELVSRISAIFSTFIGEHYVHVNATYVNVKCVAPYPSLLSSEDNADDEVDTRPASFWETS
Tyrosine-protein kinase Lck, sequence (P06239 whole entry): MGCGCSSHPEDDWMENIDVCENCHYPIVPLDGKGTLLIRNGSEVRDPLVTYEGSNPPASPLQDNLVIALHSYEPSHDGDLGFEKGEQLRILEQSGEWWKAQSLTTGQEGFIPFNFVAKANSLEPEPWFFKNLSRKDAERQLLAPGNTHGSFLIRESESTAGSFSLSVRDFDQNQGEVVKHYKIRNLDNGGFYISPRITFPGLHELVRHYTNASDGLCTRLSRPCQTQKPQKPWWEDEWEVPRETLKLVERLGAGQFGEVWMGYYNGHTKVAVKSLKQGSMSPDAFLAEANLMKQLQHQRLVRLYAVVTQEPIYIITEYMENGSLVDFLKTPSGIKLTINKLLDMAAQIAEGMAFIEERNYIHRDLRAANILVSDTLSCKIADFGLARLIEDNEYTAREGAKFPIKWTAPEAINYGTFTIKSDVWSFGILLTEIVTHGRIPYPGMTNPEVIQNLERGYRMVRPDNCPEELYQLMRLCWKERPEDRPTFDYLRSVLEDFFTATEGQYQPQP

With `COc1cc2nccc(Oc3ccc4c(C(N)=O)cccc4c3)c2cc1OC` the Activity [1] was “Active”, the Cmax [2] was 50 nM and the bioavailability [3] was 39%. The Tmax [4] was 0.75 h, the pIC50 [5] was 5.16 and the AUC(0-t) at 24 h [6] was 1360 ng·h/mL. The Cmax [7] was 464 ng/mL, the Tmax [8] was 1.6 h and the clearance [9] was 13 mL/min/kg. It also gave a bioavailability [10] of 73%, a microsomal CLint at 1 µM [11] of 32 µL/min/mg and a Tmax [12] of 0.25 h. For the same molecule, the pIC50 (HUVEC [13]) was 8.68, the half-life [14] was 6 h and the pIC50 (Aurora kinase B) was 6.66. For the same molecule, the solubility [15] was over 200 µg/mL, the ED50 (Rattus norvegicus) was 0.04 mg/kg and the half-life [16] was 16 h. The inhibition in vivo at 30 mg/kg (HT-29 [17]) was 94%, the Vd [18] was 6.82 L/kg and the pIC50 [19] was 6.52. The Cmax (Mus musculus) was 1300 nM, the inhibition in vivo at 10 mg/kg (HT-29 [20]) was 85% and the Vd [21] was 1.86 L/kg. For the same molecule, the inhibition in vivo at 20 mg/kg (Calu-6 (Homo sapiens)) was 85%, the pIC50 (HUVEC [22]) was 6.64 and the fraction unbound [23] was 0.008. The Stability (Liver microsomes [24]) was 39 pmol/mg/h, the fraction unbound [25] was 0.038 and the Activity [26] was “inactive”. For the same molecule, the Vd [27] was 5.74 L/kg, the half-life [28] was 5.6 h and the Stability (Liver microsomes [29]) was 3.2 pmol/mg/h. For the same molecule, the inhibition in vivo at 3 mg/kg (HT-29 [30]) was 51% and the Activity [31] was “Active”.
